Activity calls are given as the source filed them.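 The calls were made as follows: active = peak block of the KCNQ2 potassium channel above 30% at any tested dose, with a fitted dose response curve; inactive = no channel block at any dose, or no curve.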
biological target: Potassium voltage-gated channel subfamily KQT member 2 (Rattus norvegicus) (UniProt O88943); test: KCNQ2 thallium flux blockade – cell-based, FluxOR thallium flux, CRC, selectivity assay for KCNK9 inhibitor project, SAR follow-up (AID 588761); conditions: KCNQ2-expressing cells; series mostly up to 30 µM; fluorescence ratio, lower = inhibition: at the top concentration
Sequence (O88943 whole entry, looked up): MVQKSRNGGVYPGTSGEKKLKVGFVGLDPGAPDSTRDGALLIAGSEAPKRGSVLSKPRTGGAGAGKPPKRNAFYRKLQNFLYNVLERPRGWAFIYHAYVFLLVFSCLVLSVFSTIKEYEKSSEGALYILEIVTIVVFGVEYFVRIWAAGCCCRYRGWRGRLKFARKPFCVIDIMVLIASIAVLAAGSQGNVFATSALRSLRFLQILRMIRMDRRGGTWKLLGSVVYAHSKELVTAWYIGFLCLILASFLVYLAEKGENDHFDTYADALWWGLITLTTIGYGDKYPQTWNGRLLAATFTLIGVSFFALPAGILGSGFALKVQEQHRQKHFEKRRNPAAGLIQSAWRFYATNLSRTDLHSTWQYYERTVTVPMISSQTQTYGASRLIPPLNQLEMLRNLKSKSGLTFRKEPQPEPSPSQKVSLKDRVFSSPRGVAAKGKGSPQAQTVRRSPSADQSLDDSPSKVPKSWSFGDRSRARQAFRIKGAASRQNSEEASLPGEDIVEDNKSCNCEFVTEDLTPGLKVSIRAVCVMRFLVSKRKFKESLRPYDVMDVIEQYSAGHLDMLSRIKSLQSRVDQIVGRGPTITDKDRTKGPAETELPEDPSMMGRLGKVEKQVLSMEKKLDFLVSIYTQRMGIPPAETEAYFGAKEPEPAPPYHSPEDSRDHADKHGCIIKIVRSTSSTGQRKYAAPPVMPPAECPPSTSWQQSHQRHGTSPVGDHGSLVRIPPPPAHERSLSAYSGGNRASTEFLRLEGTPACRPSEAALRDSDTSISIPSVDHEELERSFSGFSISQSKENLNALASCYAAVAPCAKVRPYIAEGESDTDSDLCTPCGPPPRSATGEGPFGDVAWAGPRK
Outline: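 Repeats: ≥2 replicates | Test system: KCNQ2-expressing CHO cells | Detection: FluxOR thallium flux, kinetic imaging, 10 s baseline, 110 s post-stimulus | Probe or stimulus: Tl+/K+ stimulus (5x stock 7 mM Tl2SO4, 25 mM K2SO4) | Schedule: Dye 90 min RT, compound 20 min RT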

Fluorescence ratio, lower = inhibition, inactive:
Cc1cccc(NC(=O)c2cccc(NC(=O)c3ccccc3)c2)c1 0.187
Cc1cccc(C(=O)Nc2ccccc2C(=O)Nc2ccccc2)c1 0.171
Cc1cccc(C(=O)Nc2ccc(C(=O)Nc3ccccc3)cc2)c1 0.198
Cc1cccc(C(=O)Nc2cccc(C(=O)Nc3ccccc3)c2)c1 0.18
Cc1cccc(NC(=O)c2ccccc2NC(=O)c2ccccc2)c1 0.206

Source: PubChem BioAssay AID588761 (Johns Hopkins Ion Channel Center, 2011)
